Source: PubChem
EBNA-1 inhibitor: blocks EBNA-1 binding to DNA; EBNA-1 DNA binding, fluorescence polarization; inhibition, % at 14.8 µM; 0.34% of 300,000 active; AID 1950; in the data active means inhibition above about 28%
FGF22 binding: shifts melting point of recombinant human FGF22; Q9HCT0; recombinant FGF22 thermal shift, SYPRO orange fluorescence; percent of sucrose octasulfate shift, DMSO zero; activity (Tm shift, normalised), % at 9.99 µM; 1.5% of 340,000 active;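 active means mean Tm shift, scaled 0 neutral to 100 positive control, at about 1.3% or above, every replicate too, limit read from the data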
Target sequence (Q9HCT0 whole entry, looked up): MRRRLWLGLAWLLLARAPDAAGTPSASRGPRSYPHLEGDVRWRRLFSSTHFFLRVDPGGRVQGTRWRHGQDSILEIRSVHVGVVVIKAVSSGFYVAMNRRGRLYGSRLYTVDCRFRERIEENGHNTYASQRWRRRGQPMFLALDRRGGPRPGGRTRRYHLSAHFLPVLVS
ZTA DNA inh: blocks Epstein-Barr virus ZTA, an EBNA-1 counter-screen; 0.15% of 320,000 active; ZTA-DNA binding, fluorescence polarization; inhibition, % at 11 µM; in the data active means inhibition above about 33%
Target sequence (P03206 whole entry, looked up): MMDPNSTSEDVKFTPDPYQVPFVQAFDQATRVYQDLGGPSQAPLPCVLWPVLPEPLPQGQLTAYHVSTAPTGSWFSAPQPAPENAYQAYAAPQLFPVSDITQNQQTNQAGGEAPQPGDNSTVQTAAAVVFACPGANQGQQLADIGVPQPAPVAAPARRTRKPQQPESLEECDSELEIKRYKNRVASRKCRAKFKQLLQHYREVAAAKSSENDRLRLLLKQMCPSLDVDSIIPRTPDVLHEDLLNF
NR3A LBD binder: modulators (binders) of human NR3A ligand-binding domain; 2.5% of 340,000 active; Tm shift relative to glycine control, % at 25 µM; NR3A LBD differential scanning fluorimetry, Tm shift; 0% = protein alone, 100% = glycine-bound protein;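 active means melting temperature shift of at least 10% of the positive control shift, at one fixed dose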
FID counter: fluorescent intercalator displacement, NS3 helicase counter-screen; DNA fluorescent intercalator displacement, fluorescence; inhibition, % at 7.9 µM; 0.17% of 290,000 active; in the data active means inhibition above about 37%;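 further: 0% = vehicle and 100% = reference compound; higher means more ethidium bromide displaced from hairpin DNA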
HCV NS3 hel inh: blocks Hepatitis C virus NS3 helicase unwinding | inhibition, % at 10.9 µM | AID 1800 | NS3 helicase DNA unwinding, Cy5 molecular beacon fluorescence | 0.56% of 290,000 active;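 active means inhibition above the mean of all tested compounds plus 3 SD, set per campaign, cut at about 35% in these data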;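 further: 0% = DMSO wells and 100% = thioflavine S control wells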
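assay system = NS3 helicase fragment of HCV | buffer or medium = MOPS pH 6.5, MgCl2, DTT, Tween20, BSA | timing = 60 min unwinding reaction at 25 °C after ATP addition | signal = Cy5 beacon fluorescence read at start and 1 h | read-out basis = % inhibition of unwinding | control set = low DMSO, high thioflavine S at 110 µM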
Active calls of the source: *; . = no result given. Rows were chosen to be rich in hits. Some 3.6% of all compounds tested hit in one or more screens of this group.

SMILES	EBNA-1 inhibitor	FGF22 binding	ZTA DNA inh	NR3A LBD binder	FID counter	HCV NS3 hel inh
Cc1cccc(NC(=S)/N=C(\N)Nc2nc(C)c3cc(C)ccc3n2)c1	-6.2	0.8	-18.8	20.3*	7.4	12.8
Cc1ccccc1S(=O)(=O)NC1OC(=O)C(Cl)=C1Cl (stereo unspecified)	6.4	.	2.7	0.5	3.1	8.2
C[C@H](CO)N1C[C@H](C)[C@@H](CN(C)Cc2ccncc2)Oc2ccc(NC(=O)CCC(F)(F)F)cc2C1=O	.	1.0	.	.	.	.
Cc1ccc(S(=O)(=O)N(C)C[C@@H]2Oc3ccc(NS(=O)(=O)c4ccc(F)cc4)cc3C(=O)N([C@H](C)CO)C[C@H]2C)cc1	.	0.1	.	.	.	.
CC(=O)Nc1ccc(N/C=C/C(=O)c2ccco2)cc1	-1.3	.	0.0	-10.5	-6.0	0.7
CC1=NNC(=O)C1CC(=O)N/N=C/c1ccc(C)o1 (stereo unspecified)	0.6	-0.2	-5.1	18.3*	-9.5	28.6
C/C=C/c1ccc([C@@H]2[C@@H](CO)N(C(C)=O)[C@H]2CN(CC)C(=O)CN(C)C)cc1	.	-0.2	.	.	.	.
CC1CCCCN1S(=O)(=O)c1ccc(C(=O)N(CCCN(C)C)c2nc3ccc(Br)cc3s2)cc1 (stereo unspecified)	0.2	-0.4	-0.4	0.7	38.1*	-37.8
CN(C)c1ccc(NC(=O)N2CCOCC2)cc1	49.8*	.	61.7*	-1.1	3.3	4.6
Cc1csc(Nc2ccccc2)[n+]1-c1ccccc1	-4.4	42.9*	-2.9	-1.7	0.1	-3.5
O=C(Nc1ccc(Cl)cc1)c1ccc(-c2ccccn2)s1	-2.5	-0.2	10.2	30.5*	-3.8	14.9
Cc1cc(C)n(CC(=O)NC2C(=O)N3C(C(=O)O)=C(CSc4nnc(C)s4)CSC23)n1 (stereo unspecified)	1.0	-0.3	1.9	-0.4	-22.3	6.2
O=C(CSc1n[nH]c(=O)[nH]c1=O)c1ccc([N+](=O)[O-])cc1	-4.0	-0.2	-11.1	-1.4	4.0	5.5
CC(C)Cn1c(O)c(/C=C2\C=NN=C2c2ccccc2)sc1=S	18.7	.	3.4	29.9*	3.0	3.5
Cc1ccc(C)n1-c1ccc(C(=O)O)cc1	-7.6	.	49.9*	.	-19.1	30.1
COc1ccc(S(=O)(=O)Nc2ccc3c(c2)C(=O)N([C@@H](C)CO)C[C@@H](C)[C@H](CN(C)S(=O)(=O)c2ccc(C)cc2)OCCCC[C@@H](C)O3)cc1	.	-0.6	.	.	.	.
O=C(NNC(=O)c1ccc(F)cc1F)c1ccc2c(c1)OCO2	-0.4	44.0*	4.4	-0.5	-7.5	-0.8
OCc1cn(-c2ccccc2)nc1-c1cc2ccccc2o1	2.8	0.2	4.8	5.8	-7.5	-5.7
CCOC(=O)CNCCC(=O)c1ccc(Br)cc1	17.3	.	5.7	22.2*	1.7	-2.4
CCCC(=O)NC(NC(=S)Nc1ccc(N=Nc2ccccc2)cc1)C(Cl)(Cl)Cl (stereo unspecified)	-4.8	0.2	9.7	21.6*	-0.7	1.0
C[C@H]1CN([C@@H](C)CO)C(=O)Cc2cc(NC(=O)C3CC3)ccc2O[C@@H]1CN(C)S(=O)(=O)c1ccccc1	.	0.9	.	.	.	.
CO[C@@H]1CN(C)C(=O)c2ccc(NC(=O)c3ccc(F)cc3)cc2OC[C@H](C)N(C(=O)CC2CC2)C[C@@H]1C	.	0.0	.	.	.	.
COC(=O)[C@H](Cc1ccccc1)N1C(=O)O[C@@H](Cc2ccccc2)[C@H]1/C=C/C1CC1	.	-0.4	.	.	.	.
Cc1ccc(-n2nnnc2SCC(=O)Nc2sc(C)c(C)c2C#N)cc1C	1.8	0.2	-12.1	-2.6	1.6	-3.4
COc1cc(/C=N/NC(=O)c2cccc([N+](=O)[O-])c2)ccc1OCc1ccccc1	14.3	0.2	6.7	22.2*	-2.9	4.6
SMILES	EBNA-1 inhibitor	FGF22 binding	ZTA DNA inh	NR3A LBD binder	FID counter	HCV NS3 hel inh
COc1ccc(C2CC(c3ccc(Cl)cc3)=NN2c2ccc(S(N)(=O)=O)cc2)cc1 (stereo unspecified)	.	.	.	36.8*	.	.
CCOc1cccc(SCc2noc(C(=O)NCC3CCCO3)c2C(=O)O)c1 (stereo unspecified)	-0.8	1.0	1.0	17.0*	-25.7	16.1
C[C@H](CO)N1C[C@H](C)[C@@H](CN(C)Cc2cccnc2)Oc2ncc(C#Cc3cccnc3)cc2C1=O	.	0.7	.	.	.	.
COc1ccccc1NC(=S)NNC(=S)Nc1ccc(OC(F)F)cc1	-8.1	.	0.4	31.9*	9.9	-2.8
CC(=O)N1[C@@H](CO)[C@@H](c2ccccc2)C12CN(C(=O)c1cnccn1)C2	.	-0.1	.	.	.	.
Cc1ccccc1/C=N/NC(=O)c1ccc(-n2cnnn2)cc1	.	-0.2	-4.0	29.8*	.	.
COCCNc1nc(-c2cc(C)n(CCc3ccc(OC)cc3)c2C)cs1	-11.0	43.3*	-19.4	2.3	-11.2	1.1
COc1ccc(NC(=O)c2ccccn2)cc1S(=O)(=O)N1CCOCC1	-3.7	0.0	4.7	0.4	-0.9	1.4
O=C(O)C(Cc1c[nH]c2ccccc12)NS(=O)(=O)c1ccc(F)cc1 (stereo unspecified)	.	0.0	.	.	.	.
C[C@H]1CCCCO[C@H](CN(C)C(=O)Nc2ccc(C(F)(F)F)cc2)[C@@H](C)CN([C@@H](C)CO)C(=O)c2cc(NC(=O)Nc3ccccc3)ccc2O1	.	0.1	.	.	.	.
O=C(C[C@@H]1CC[C@@H](NC(=O)c2ccccc2)[C@H](CO)O1)NCc1ccc(Oc2ccccc2)cc1	.	0.3	.	.	.	.
C(=C\c1ccc2ccccc2n1)/c1ccccc1	-11.1	-0.3	-9.4	-19.7	-6.4	-6.2
Cc1cccc2nc(-c3ccco3)c(Nc3ccccc3)n12	-11.2	0.3	4.1	-0.9	-7.7	4.0
O=C(CNc1ccc2ccccc2c1)N/N=C/C=C/c1cccc([N+](=O)[O-])c1	0.1	-0.2	17.3	22.0*	3.5	4.3
CN(C)C(=O)CCc1ccc2c3c([nH]c2c1)[C@]1(CCc2ccccc2)[C@@H](C(=O)N2CCCCC2)C[C@H](CC(=O)NCc2cccc(C(F)(F)F)c2)C(=O)N1CC3	.	0.0	.	15.2*	.	.
C[C@H]1CN([C@@H](C)CO)C(=O)Cc2cc(NS(=O)(=O)c3ccc(F)cc3)ccc2O[C@@H]1CN(C)S(C)(=O)=O	.	0.0	.	.	.	.
C[C@@H]1CCCCO[C@@H](CN(C)Cc2ccncc2)[C@@H](C)CN([C@H](C)CO)C(=O)c2cc(NC(=O)c3ccncc3)ccc2O1	.	0.5	.	.	.	.
CNC[C@@H]1Oc2ccc(NS(=O)(=O)c3ccccc3)cc2CC(=O)N([C@@H](C)CO)C[C@H]1C	.	0.3	.	.	.	.
O=C(O)[C@@H]1[C@@H](CO)[C@@H]2Cn3c(ccc(-c4ccccc4)c3=O)[C@@H]2N1CCc1ccccc1	.	-0.1	.	.	.	.
O=[N+]([O-])c1c(Nc2ccc(O)cc2)cc(N2CCOCC2)c2nonc12	5.8	44.0*	-3.0	-2.8	6.2	19.6
Clc1ccc(-c2noc(CN(Cc3ccccn3)CC3CCCO3)n2)cc1 (stereo unspecified)	3.5	43.4*	-1.8	-1.4	-28.1	-7.4
C=CCn1c(SCC(=O)Nc2ccc(F)cc2)nc2cc(C(=O)O)ccc2c1=O	-7.0	0.2	-3.6	14.6*	-25.4	-1.3
CCN1CCc2c(C#N)c(N3CCOCC3)nc(N3CCOCC3)c2C1	-6.9	.	1.2	27.3*	-1.3	3.5
Cc1ccc(C(=O)O/N=C2\CCCc3ccccc32)cc1	-10.5	.	-0.5	4.0	-5.2	0.1
C[C@@H]1CCCCO[C@@H](CN(C)Cc2ccc(C(=O)O)cc2)[C@H](C)CN([C@H](C)CO)C(=O)c2cc(NS(=O)(=O)c3ccc(Cl)cc3)ccc2O1	.	-0.1	.	.	.	.
